Assay results from ChEMBL document CHEMBL2046381, “Defining the mechanism of action and enzymatic selectivity of psammaplin A against its epigenetic targets” (J Med Chem, 2012).
The source made the active and inactive calls.

Key:
MCF7 [1] = test: Inhibition of Class 1 histone deacetylase in human MCF7 cells assessed as up-regulation of p21 protein level at 0.5 uM after 24 hrs by Western blot analysis; assay type: cell-based
Outline: (§1)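 MCF7 cells (5 × 10^6 per T75 flask) treated 24 h, harvested by trypsinization, lysed in RIPA on ice; 50 μg total protein resolved on 12% SDS-PAGE, transferred to nitrocellulose and probed for histone, acetylated histone, tubulin, acetylated tubulin, p21 and actin. Untreated cells as negative control.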

Histone deacetylase 1 [2] = biological target: T1, Histone deacetylase 1 (Homo sapiens, UniProt Q13547); test: Inhibition of human recombinant HDAC1 using Boc-lys(Ac)-AMC as substrate preincubated for 20 mins with substrate measured after 60 mins by fluorescence analysis
[3] = biological target: T2, Protein deacetylase HDAC6 (Homo sapiens, UniProt Q9UBN7); test: Inhibition of human recombinant HDAC6 using Boc-lys(Ac)-AMC as substrate preincubated for 20 mins with substrate measured after 60 mins by fluorescence analysis
T2 sequence (Q9UBN7 whole entry): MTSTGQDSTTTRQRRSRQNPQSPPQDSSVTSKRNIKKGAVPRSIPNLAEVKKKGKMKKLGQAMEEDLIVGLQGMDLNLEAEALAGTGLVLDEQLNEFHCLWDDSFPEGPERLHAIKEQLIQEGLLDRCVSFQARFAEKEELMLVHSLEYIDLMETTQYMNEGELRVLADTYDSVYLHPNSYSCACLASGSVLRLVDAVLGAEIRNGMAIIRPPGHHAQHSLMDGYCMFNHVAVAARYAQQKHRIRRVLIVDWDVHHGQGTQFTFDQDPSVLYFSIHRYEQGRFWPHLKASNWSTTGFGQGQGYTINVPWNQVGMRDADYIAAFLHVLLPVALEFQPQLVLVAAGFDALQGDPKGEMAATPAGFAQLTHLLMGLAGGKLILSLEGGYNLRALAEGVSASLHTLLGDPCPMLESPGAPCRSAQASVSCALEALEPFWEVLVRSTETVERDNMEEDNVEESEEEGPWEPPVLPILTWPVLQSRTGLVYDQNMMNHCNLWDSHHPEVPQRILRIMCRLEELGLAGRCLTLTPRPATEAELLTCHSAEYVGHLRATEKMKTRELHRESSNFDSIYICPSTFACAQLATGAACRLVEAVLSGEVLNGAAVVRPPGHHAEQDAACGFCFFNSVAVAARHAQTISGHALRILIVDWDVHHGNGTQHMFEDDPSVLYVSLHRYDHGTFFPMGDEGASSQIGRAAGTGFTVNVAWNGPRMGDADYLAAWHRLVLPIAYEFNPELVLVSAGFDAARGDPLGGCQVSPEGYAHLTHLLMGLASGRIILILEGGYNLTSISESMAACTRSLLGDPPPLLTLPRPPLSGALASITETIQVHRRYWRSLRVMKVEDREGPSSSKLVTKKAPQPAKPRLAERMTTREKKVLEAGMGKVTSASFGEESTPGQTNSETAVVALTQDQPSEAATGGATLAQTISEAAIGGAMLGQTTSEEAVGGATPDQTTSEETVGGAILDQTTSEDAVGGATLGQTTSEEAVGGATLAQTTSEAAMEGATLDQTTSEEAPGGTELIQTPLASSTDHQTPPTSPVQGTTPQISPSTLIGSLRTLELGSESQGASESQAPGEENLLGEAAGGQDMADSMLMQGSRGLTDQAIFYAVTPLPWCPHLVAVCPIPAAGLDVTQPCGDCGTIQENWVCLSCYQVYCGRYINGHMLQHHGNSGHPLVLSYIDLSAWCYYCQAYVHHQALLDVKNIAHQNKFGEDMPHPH

[4] = biological target: T3, Protein deacetylase HDAC6 (Homo sapiens) (UniProt Q9UBN7); test: Inhibition of HDAC6 in human MCF7 cells assessed as change in tubulin acetylation level at 1 uM after 24 hrs by Western blot analysis; assay type: cell-based; outline: as §1
T3 sequence (whole entry): T2 sequence (Q9UBN7 whole entry)

[5] = biological target: T4, Histone deacetylase-like amidohydrolase (Alcaligenes sp. (strain DSM 11172) (Bordetella sp. (strain FB188))) (UniProt Q70I53); test: Inhibition of Bordetella sp. (strain FB188) N-terminus His-tagged HDAH expressed in Escherichia coli BL21 (DE3) up to 100 uM; conditions: Alcaligenaceae bacterium FB188
T4 sequence (whole entry): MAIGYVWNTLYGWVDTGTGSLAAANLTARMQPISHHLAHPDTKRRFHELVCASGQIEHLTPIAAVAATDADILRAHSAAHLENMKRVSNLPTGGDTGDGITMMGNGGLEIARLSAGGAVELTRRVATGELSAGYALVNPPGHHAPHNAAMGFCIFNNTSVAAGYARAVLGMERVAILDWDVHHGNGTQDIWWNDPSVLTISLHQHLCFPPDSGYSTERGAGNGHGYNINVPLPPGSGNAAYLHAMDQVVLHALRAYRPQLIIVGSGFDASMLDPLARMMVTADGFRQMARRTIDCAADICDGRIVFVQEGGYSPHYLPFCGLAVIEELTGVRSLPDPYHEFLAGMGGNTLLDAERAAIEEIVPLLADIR
Outline: (§2)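 Recombinant N-terminal His6-tagged HDAH from Bordetella strain FB188, expressed in E. coli BL21, purified on zinc-loaded His-Trap column, eluted with 500 mM imidazole, dialyzed into assay buffer (>98% pure by SDS-PAGE). Tested directly against compounds; thiols generated in situ from disulfides with TCEP.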

MCF7 [6] = test: Inhibition of Class 1 histone deacetylase in human MCF7 cells assessed as up-regulation of p21 protein level at 1 uM after 24 hrs by Western blot analysis; assay type: cell-based; outline: as §1
MCF7 [7] = test: Growth inhibition of human MCF7 cells after 96 hrs by sulphorhodamine B assay; assay type: functional; conditions: MCF7, 96 h
Outline: (§3)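 SRB growth assay; MCF7 and WI38 seeded 4000 cells/well, A549 2000 cells/well, attached overnight, then exposed to freshly made drug solutions (0.1 to 50 μM) for 96 h. Fixed with cold 10% TCA, stained with 0.4% SRB; absorbance at 540 nm as percent of untreated control, IC50 from mean absorbance.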

Histone deacetylase 8 = biological target: T5, Histone deacetylase 8 (Homo sapiens, UniProt Q9BY41); test: Inhibition of human recombinant HDAC8 using Boc-lys(Ac)-AMC as substrate preincubated for 20 mins with substrate measured after 60 mins by fluorescence analysis
T5 sequence (Q9BY41 whole entry): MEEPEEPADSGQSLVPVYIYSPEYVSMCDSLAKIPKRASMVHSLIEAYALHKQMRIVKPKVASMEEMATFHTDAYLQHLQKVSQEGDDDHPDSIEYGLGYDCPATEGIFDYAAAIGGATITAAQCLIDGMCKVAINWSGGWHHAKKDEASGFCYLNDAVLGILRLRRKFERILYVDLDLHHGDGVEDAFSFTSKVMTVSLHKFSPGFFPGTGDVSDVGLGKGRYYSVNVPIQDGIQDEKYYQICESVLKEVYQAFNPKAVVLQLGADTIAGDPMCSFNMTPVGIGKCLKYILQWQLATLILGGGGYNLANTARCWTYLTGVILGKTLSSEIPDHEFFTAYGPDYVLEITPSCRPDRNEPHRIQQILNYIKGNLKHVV

Histone deacetylase 1 [8] = biological target: T1, Histone deacetylase 1; test: Inhibition of HDAC1 in human MCF7 cells assessed as up-regulation of acetylated histone H3 protein level at 1 uM after 24 hrs by Western blot analysis; assay type: cell-based; outline: as §1
A549 = test: Growth inhibition of human A549 cells after 96 hrs by sulphorhodamine B assay; assay type: functional; conditions: A549, 96 h; outline: as §3
[9] = Growth inhibition of human WI38 cells after 96 hrs by sulphorhodamine B assay; assay type: cell-based; conditions: WI-38 cells; outline: as §3
[10] = biological target: T6, Histone deacetylase-like amidohydrolase (Alcaligenes sp. (strain DSM 11172) (Bordetella sp. (strain FB188)), UniProt Q70I53); test: Inhibition of Bordetella sp. (strain FB188) N-terminus His-tagged HDAH expressed in Escherichia coli BL21 (DE3); parameters: species or system Alcaligenaceae bacterium FB188; outline: as §2
T6 sequence (Q70I53 whole entry): T4 sequence (whole entry)

[11] = biological target: DNA (cytosine-5)-methyltransferase 1 (Homo sapiens, UniProt P26358); test: Inhibition of full length N-terminal His6-tagged human DNMT1 at 120 uM after 1 hr by fluorescence analysis
Outline: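 Baculovirus-expressed DNMT1 (80 nM final) with SAM (10 μM final) and hemimethylated hairpin oligo (125 nM final) in MOPS buffer pH 6.5 with 1 mM DTT, 1 h room temperature. Stopped with Gla1 plus 125 μM SAH, developed 7 h; fluorescence Ex 485/Em 520 nm. Thiols made in situ by TCEP reduction; no SAM as full-inhibition control.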

Bacteria [12] = test: Inhibition of bacterial DNA cytosine-C5 methyltransferase, M.SssI at 50 uM
Outline: (§4)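 One unit M.SssI with 1 μg bacteriophage λ DNA in NEBuffer2 (pH 7.9, 1 mM DTT) plus 160 μM SAM, ±inhibitor, 2 h at 37 °C; heat-inactivated 65 °C 20 min. Methylation read by BstUI digestion (10 units, 1 h 60 °C) and 1.5% agarose gel electrophoresis; run four times with positive and negative controls.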

Bacteria [13] = test: Inhibition of bacterial DNA cytosine-C5 methyltransferase, M.SssI at 5 uM; outline: as §4

T1 sequence (Q13547 whole entry): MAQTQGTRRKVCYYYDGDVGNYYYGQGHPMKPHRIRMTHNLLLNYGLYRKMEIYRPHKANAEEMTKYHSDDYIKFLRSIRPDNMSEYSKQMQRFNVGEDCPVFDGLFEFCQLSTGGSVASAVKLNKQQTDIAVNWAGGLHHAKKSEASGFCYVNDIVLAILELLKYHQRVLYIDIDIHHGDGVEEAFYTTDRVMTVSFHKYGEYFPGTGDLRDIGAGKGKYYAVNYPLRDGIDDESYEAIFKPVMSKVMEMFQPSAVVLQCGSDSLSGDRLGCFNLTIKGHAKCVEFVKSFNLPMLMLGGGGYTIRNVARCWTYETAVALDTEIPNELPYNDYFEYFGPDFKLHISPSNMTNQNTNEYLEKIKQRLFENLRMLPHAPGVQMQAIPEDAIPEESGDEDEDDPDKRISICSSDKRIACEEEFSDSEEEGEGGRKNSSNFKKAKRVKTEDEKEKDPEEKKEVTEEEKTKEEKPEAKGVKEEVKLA
Chain of DNA (cytosine-5)-methyltransferase 1 (P26358 whole entry): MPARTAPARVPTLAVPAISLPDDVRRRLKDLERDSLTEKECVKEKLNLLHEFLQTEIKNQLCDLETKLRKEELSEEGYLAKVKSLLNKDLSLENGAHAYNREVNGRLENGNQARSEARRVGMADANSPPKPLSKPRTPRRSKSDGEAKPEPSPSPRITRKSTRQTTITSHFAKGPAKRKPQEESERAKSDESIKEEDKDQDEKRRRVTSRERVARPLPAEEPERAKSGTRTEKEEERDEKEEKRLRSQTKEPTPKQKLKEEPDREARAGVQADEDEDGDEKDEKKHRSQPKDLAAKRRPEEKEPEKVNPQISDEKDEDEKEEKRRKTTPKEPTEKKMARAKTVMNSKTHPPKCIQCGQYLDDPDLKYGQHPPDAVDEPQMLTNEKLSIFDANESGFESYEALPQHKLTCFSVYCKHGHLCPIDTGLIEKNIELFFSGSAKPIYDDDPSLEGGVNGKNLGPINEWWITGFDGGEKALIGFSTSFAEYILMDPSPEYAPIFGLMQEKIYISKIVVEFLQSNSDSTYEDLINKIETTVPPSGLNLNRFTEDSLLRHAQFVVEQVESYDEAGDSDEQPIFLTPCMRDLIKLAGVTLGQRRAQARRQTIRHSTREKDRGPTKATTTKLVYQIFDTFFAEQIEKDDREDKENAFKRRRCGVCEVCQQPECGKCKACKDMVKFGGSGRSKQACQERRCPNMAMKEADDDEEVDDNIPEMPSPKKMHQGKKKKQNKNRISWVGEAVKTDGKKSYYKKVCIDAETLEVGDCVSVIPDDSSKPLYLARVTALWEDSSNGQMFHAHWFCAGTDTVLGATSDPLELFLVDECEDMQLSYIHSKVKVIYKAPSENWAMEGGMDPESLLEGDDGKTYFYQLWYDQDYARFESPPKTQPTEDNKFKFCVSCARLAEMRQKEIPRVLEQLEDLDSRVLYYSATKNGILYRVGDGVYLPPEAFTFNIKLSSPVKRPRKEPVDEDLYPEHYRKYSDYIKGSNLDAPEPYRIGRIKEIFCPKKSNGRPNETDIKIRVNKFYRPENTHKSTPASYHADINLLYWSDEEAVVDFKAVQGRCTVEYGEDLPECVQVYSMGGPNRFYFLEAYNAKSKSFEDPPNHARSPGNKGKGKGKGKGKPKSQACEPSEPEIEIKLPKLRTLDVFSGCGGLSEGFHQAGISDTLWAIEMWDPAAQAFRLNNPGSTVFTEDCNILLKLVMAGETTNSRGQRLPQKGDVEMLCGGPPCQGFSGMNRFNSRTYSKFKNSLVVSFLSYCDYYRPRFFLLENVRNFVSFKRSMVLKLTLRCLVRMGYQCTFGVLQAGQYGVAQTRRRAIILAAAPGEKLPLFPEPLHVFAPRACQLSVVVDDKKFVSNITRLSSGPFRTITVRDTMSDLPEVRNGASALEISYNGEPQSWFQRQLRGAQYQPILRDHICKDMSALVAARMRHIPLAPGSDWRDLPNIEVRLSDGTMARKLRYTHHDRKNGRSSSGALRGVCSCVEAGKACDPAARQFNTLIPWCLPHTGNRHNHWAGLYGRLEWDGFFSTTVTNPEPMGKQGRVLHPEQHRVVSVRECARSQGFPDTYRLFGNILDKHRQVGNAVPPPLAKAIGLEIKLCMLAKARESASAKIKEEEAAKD

SMILES | IC50 (Histone deacetylase 1 [2]) [µM] | IC50 [3] [µM] | inhibition [4] | inhibition [5] | GI50 (MCF7 [7]) [µM] | IC50 (Histone deacetylase 8) [µM] | inhibition (Histone deacetylase 1 [8]) | GI50 (A549) [µM] | IC50 [10] [µM] | inhibition [11] | inhibition (Bacteria [12]) | inhibition (Bacteria [13]) | inhibition (MCF7 [1]) | inhibition (MCF7 [6]) | GI50 at 96 h [9] [µM]
CC(/C=C/C(=O)NO)=C\[C@@H](C)C(=O)c1ccc(N(C)C)cc1 | – | – | – | – | – | – | – | – | – | – | – | – | Active | – | –
O=C(Cc1ccc(O)c(Br)c1)C(=O)NCCS | 0.4 | 1 | – | inactive | 35.4 | – | – | 43 | – | – | – | – | – | – | 42.6
O=C(O)CCP(CCC(=O)O)CCC(=O)O | > 25 | > 25 | – | – | > 50 | – | – | > 50 | – | – | – | – | – | – | > 50
O=C(NCCSSCCNC(=O)/C(Cc1ccccc1)=N/O)/C(Cc1ccccc1)=N/O | – | – | – | inactive | 11.1 | – | – | 16.3 | – | – | – | – | – | – | > 50
CSCCNC(=O)/C(Cc1ccc(O)c(Br)c1)=N/O | 7.7 | > 50 | – | inactive | > 50 | – | – | > 50 | – | – | – | – | – | – | > 50
CSCCNC(=O)/C(Cc1ccc(O)c(Br)c1)=N/N | 50 | > 50 | – | inactive | > 50 | – | – | > 50 | – | – | – | – | – | – | > 50
O=C(CCCNC(=O)/C(Cc1ccc(O)c(Br)c1)=N/O)NO | 0.31 | 1.7 | – | Active | – | – | – | – | 5.25 | – | – | – | – | – | –
CO/N=C(\Cc1ccc(O)c(Br)c1)C(=O)NCCSC | 11 | > 50 | – | inactive | > 50 | – | – | > 50 | – | – | – | – | – | – | > 50
CO/N=C(\Cc1ccc(O)c(Br)c1)C(=O)NCCSSCCNC(=O)/C(Cc1ccc(O)c(Br)c1)=N/OC | 0.38 | 9.5 | – | inactive | – | – | – | 49.5 | – | – | – | – | – | – | > 50

Second part, led by results:

IC50 (Histone deacetylase 1 [2]) [µM] | IC50 [3] [µM] | inhibition [4] | inhibition [5] | GI50 (MCF7 [7]) [µM] | IC50 (Histone deacetylase 8) [µM] | inhibition (Histone deacetylase 1 [8]) | GI50 (A549) [µM] | IC50 [10] [µM] | inhibition [11] | inhibition (Bacteria [12]) | inhibition (Bacteria [13]) | SMILES | inhibition (MCF7 [1]) | inhibition (MCF7 [6]) | GI50 at 96 h [9] [µM]
0.002 | 0.19 | inactive | Active | 1.13 | 1.5 | Active | 1.59 | 0.31 | – | – | – | O=C(CCNC(=O)/C(Cc1ccc(O)c(Br)c1)=N/O)NO | – | Active | 7.86
– | – | – | inactive | 1 | – | – | 2.73 | – | – | – | – | O=C(NCCSSCCNC(=O)/C(Cc1ccc(F)c(Br)c1)=N/O)/C(Cc1ccc(F)c(Br)c1)=N/O | – | – | 1.8
0.001 | 0.51 | – | inactive | 2.25 | – | – | 4.4 | – | inactive | – | – | COc1cc(C/C(=N\O)C(=O)NCCS)cc(Br)c1OC | – | – | 4.31
5 | 9 | – | inactive | 13.1 | – | – | 15.2 | – | – | – | – | O=C(Cc1ccc(O)c(Br)c1)C(=O)NCCSSCCNC(=O)C(=O)Cc1ccc(O)c(Br)c1 | – | – | 33.1
0.012 | 3.3 | – | inactive | 9.38 | – | – | 15.2 | – | inactive | – | – | O=C(NCCS)/C(Cc1ccccc1)=N/O | – | – | 10.9
0.0009 | – | – | inactive | 2.35 | 1.3 | – | 2.53 | 30.2 | inactive | Active | Active | O=C(NCCS)/C(Cc1ccc(O)c(Br)c1)=N/O | – | – | 3.4
0.001 | 0.64 | – | inactive | 2.87 | – | – | 6.24 | – | inactive | – | – | O=C(NCCS)/C(Cc1ccc(F)c(Br)c1)=N/O | – | – | 7.72
0.027 | 0.22 | – | inactive | 19.3 | – | – | 10.6 | – | inactive | – | – | CO/N=C(\Cc1ccc(O)c(Br)c1)C(=O)NCCS | – | – | 24.2
– | – | – | inactive | 0.72 | – | – | 2.51 | – | – | – | – | COc1cc(C/C(=N\O)C(=O)NCCSSCCNC(=O)/C(Cc2cc(Br)c(OC)c(OC)c2)=N/O)cc(Br)c1OC | – | – | 2.14
0.0018 | 3.2 | – | inactive | 0.61 | – | – | 0.16 | – | inactive | – | – | COc1ccc(C/C(=N\O)C(=O)NCCS)cc1Br | – | – | 1.13
